This passage reports Activity and Selectivity ratio results from ChEMBL document CHEMBL1152541, “Staurosporine tethered peptide ligands that target cAMP-dependent protein kinase (PKA): optimization and selectivity profiling” (Bioorg Med Chem, 2009).

Assay [1] deals with Macrophage colony-stimulating factor 1 receptor (Homo sapiens) (UniProt P07333). Nature of the assay: Binding affinity to human CSF1R at 500 nM by cell-based competition binding assay relative to control in presence of DTT. An outline of the steps:
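Commercial (Ambit) competitive kinase-binding panel of 90 kinases measured the binding profile. Run under reducing conditions of 7.5 mM DTT. Binding is expressed relative to control.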

The target in assay [2] is Phosphatidylinositol 4,5-bisphosphate 3-kinase catalytic subunit gamma isoform (Homo sapiens) (UniProt P48736). Nature of the assay: Binding affinity to human PIK3Cgamma at 500 nM by cell-based competition binding assay relative to control in presence of DTT.
In assay [3] the target is Serine/threonine-protein kinase PLK1 (Homo sapiens) (UniProt P53350). Nature of the assay: Binding affinity to human PLK1 at 500 nM by cell-based competition binding assay relative to control in presence of DTT.
Sequence of Serine/threonine-protein kinase PLK1 (Homo sapiens) (P53350 whole entry): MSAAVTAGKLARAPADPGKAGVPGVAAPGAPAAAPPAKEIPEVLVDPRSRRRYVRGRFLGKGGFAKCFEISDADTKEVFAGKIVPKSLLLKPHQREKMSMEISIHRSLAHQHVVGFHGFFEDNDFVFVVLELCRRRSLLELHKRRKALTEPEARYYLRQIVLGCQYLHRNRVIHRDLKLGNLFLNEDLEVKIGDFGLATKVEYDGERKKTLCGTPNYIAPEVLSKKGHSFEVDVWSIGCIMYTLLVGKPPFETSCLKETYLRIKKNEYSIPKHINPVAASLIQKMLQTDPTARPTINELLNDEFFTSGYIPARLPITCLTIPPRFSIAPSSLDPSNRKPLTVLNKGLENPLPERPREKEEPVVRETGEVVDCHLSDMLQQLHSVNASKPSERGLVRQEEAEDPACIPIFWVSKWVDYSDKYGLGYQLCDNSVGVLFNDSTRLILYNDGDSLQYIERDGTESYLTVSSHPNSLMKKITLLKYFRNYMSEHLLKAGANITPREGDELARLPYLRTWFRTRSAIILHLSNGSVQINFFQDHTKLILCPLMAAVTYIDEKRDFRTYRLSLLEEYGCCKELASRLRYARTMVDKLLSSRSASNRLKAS
Assay [4] concerns Tyrosine-protein kinase ABL1 (Homo sapiens), P00519 [T315I]. Nature of the assay: Binding affinity to human ABL1 T315I mutant at 500 nM by cell-based competition binding assay relative to control in presence of DTT. Put shortly: (§1)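 Kinase binding profiling ran on a commercial (Ambit) competitive binding screen against a panel of 90 kinases. The screen used reducing conditions with 7.5 mM DTT. To withstand the DTT, the bivalent ligand was tested as its amide isostere, with the disulfide replaced. A staurosporine derivative carrying a 3 β-alanine linker was run as the reference compound.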

Assay [5] deals with Serine/threonine-protein kinase pim-1 (Homo sapiens) (UniProt P11309). Nature of the assay: Ratio of compound to staurosporine binding affinity to human PIM1 in presence of DTT.
Sequence of Serine/threonine-protein kinase pim-1 (Homo sapiens) (P11309 whole entry, looked up): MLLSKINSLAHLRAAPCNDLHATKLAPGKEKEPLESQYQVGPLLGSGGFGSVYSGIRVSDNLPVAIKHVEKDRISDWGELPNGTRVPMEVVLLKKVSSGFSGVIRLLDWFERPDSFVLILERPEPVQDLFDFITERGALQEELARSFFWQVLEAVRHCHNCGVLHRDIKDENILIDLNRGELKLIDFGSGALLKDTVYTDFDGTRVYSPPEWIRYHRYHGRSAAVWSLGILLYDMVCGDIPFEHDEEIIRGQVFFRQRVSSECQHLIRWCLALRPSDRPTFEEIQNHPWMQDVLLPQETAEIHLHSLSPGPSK
Assay [6] concerns the target Mitogen-activated protein kinase 10 (Homo sapiens) (UniProt P53779). Nature of the assay: Binding affinity to human JNK3 at 500 nM by cell-based competition binding assay relative to control in presence of DTT. Put shortly: (§2)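 Competition binding screen (Ambit) across a panel of 90 kinases, scoring test ligand displacement of each kinase's binding relative to control. The screen ran under reducing conditions with 7.5 mM DTT.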

In assay [7] the target is Platelet-derived growth factor receptor alpha (Homo sapiens) (UniProt P16234). Nature of the assay: Binding affinity to human PDGFRalpha at 500 nM by cell-based competition binding assay relative to control in presence of DTT.
The target of assay [8] is T1, Tyrosine-protein kinase JAK3 (Homo sapiens) (UniProt P52333).
T1 sequence (whole entry): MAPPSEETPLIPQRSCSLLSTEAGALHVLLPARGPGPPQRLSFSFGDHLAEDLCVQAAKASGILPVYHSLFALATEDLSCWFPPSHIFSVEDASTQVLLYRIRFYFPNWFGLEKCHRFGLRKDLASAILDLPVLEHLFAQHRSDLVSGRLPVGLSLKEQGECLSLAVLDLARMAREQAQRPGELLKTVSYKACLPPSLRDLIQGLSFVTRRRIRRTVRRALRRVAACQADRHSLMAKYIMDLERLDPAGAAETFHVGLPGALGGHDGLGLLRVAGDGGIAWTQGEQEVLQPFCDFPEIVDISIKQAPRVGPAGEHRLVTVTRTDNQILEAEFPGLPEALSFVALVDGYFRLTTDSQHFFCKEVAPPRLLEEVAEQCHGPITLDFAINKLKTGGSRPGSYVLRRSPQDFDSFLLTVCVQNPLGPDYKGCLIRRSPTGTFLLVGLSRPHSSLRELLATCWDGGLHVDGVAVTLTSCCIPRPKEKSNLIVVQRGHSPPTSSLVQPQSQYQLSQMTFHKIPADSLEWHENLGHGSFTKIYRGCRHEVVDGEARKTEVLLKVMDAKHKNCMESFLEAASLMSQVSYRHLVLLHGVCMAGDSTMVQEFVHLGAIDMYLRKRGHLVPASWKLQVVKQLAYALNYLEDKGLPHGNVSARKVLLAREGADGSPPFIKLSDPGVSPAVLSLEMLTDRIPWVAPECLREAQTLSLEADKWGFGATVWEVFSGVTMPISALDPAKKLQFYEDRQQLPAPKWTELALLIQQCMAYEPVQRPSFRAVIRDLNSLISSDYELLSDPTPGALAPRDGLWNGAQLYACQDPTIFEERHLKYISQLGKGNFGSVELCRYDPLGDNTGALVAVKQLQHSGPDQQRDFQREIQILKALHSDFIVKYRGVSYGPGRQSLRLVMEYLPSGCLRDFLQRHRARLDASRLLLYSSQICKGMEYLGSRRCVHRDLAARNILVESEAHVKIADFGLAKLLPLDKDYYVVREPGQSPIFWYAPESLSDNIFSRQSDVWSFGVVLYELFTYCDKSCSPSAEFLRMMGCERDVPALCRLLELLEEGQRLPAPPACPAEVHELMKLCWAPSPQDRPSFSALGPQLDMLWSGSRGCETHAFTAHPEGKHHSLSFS
Nature of the assay: Binding affinity to human JAK3 kinase domain 2 at 200 nM by cell-based competition binding assay relative to control in presence of DTT. Put shortly:
as §2

Assay [9] deals with Cyclin-dependent kinase 3 (Homo sapiens) (UniProt Q00526). Nature of the assay: Binding affinity to human CDK3 at 200 nM by cell-based competition binding assay relative to control in presence of DTT. Put shortly: as §1
Sequence of Cyclin-dependent kinase 3 (Homo sapiens) (Q00526 whole entry, looked up): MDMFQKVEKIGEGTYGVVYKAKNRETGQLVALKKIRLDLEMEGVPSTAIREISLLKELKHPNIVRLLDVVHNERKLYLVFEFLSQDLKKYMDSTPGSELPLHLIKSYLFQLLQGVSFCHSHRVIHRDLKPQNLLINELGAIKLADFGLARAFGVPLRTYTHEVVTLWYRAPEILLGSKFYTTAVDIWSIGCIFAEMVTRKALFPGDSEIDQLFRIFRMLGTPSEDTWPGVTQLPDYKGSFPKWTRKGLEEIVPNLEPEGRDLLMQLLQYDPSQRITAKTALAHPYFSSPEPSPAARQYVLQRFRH
Assay [10] addresses Serine/threonine-protein kinase PLK1 (Homo sapiens) (UniProt P53350). Nature of the assay: Binding affinity to human PLK1 at 200 nM by cell-based competition binding assay relative to control in presence of DTT.
In assay [11] the target is T2, Aurora kinase A (Homo sapiens) (UniProt O14965).
T2 sequence (whole entry): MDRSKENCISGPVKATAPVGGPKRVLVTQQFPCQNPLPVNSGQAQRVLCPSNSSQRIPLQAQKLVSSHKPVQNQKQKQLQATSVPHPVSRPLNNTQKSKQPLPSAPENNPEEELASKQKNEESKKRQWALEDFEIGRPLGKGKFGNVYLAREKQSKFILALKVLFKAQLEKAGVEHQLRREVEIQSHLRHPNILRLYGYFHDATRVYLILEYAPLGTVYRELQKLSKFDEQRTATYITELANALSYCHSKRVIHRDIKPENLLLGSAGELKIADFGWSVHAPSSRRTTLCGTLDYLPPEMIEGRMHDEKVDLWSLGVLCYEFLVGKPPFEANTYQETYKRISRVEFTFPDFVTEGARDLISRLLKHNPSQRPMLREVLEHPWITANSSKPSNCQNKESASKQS
Nature of the assay: Binding affinity to human aurora kinase A at 50 nM by cell-based competition binding assay relative to control in presence of DTT.

Assay [12] concerns the target Hepatocyte growth factor receptor (Homo sapiens) (UniProt P08581). Nature of the assay: Binding affinity to human MET at 50 nM by cell-based competition binding assay relative to control in presence of DTT.
Assay [13] has as its target RAF proto-oncogene serine/threonine-protein kinase (Homo sapiens) (UniProt P04049). Nature of the assay: Binding affinity to human RAF1 at 50 nM by cell-based competition binding assay relative to control in presence of DTT.
The target in assay [14] is Non-receptor tyrosine-protein kinase TYK2 (Homo sapiens) (UniProt P29597). Nature of the assay: Binding affinity to human TYK2 kinase domain 2 at 50 nM by cell-based competition binding assay relative to control in presence of DTT.
Sequence of Non-receptor tyrosine-protein kinase TYK2 (Homo sapiens) (P29597 whole entry, the tested form may be a part): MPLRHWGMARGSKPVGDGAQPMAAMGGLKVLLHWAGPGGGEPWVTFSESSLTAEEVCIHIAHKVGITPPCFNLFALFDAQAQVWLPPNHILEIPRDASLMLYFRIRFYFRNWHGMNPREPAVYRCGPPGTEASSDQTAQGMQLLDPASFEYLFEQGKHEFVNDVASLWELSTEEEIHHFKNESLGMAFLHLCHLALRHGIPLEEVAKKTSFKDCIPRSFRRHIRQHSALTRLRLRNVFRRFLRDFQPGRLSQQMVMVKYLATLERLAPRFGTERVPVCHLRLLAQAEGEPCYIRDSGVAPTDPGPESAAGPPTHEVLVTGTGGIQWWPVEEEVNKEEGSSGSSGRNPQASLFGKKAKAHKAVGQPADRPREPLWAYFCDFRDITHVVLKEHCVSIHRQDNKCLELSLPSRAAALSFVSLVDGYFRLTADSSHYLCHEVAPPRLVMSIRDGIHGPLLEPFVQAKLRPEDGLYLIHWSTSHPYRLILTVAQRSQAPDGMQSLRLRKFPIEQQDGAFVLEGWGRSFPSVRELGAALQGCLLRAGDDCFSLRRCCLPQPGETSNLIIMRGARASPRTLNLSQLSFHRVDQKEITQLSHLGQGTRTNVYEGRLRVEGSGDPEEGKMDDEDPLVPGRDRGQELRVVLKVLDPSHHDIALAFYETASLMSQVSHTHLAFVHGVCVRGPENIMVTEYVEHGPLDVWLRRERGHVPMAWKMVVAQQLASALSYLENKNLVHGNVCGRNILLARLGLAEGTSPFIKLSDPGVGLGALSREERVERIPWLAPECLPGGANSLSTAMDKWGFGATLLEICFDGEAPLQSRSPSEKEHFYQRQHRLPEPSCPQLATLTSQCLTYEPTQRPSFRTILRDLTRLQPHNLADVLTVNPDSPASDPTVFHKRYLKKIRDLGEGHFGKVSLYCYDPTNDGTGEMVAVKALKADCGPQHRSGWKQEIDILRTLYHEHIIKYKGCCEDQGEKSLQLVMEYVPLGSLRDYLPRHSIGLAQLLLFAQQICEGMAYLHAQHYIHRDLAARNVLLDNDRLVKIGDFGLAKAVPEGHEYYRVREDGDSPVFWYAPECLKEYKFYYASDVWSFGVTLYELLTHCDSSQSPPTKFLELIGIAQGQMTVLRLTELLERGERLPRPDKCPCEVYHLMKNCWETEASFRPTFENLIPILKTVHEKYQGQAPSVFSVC
Assay [15] has as its target Tyrosine-protein kinase JAK2 (Homo sapiens) (UniProt O60674). Nature of the assay: Binding affinity to human JAK2 kinase domain 2 at 50 nM by cell-based competition binding assay relative to control in presence of DTT. Put shortly: as §2

Structures are written as SMILES. *1 amine or outer side, *2 acyl side, *3 side chain or, on linkers, in order; H or OH if unused. Where a SMILES comes first, the peptide text is derived from it. Bridges are numbered along the chain shown (N, C = ends). [ ]: non-standard residue; d: D form. The star is where a group is joined. Staurosporine = CO[C@@H]1[C@H](N(C)*)C[C@H]2O[C@]1(C)n1c3ccccc3c3c4c(c5c6ccccc6n2c5c31)C(=O)NC4; Suc = O=C(CCC(=O)[*:2])[*:1]; Dap = NC[C@H](N)C(=O)O; βAla = NCCC(=O)O

Sequence of Mitogen-activated protein kinase 10 (Homo sapiens) (P53779 whole entry): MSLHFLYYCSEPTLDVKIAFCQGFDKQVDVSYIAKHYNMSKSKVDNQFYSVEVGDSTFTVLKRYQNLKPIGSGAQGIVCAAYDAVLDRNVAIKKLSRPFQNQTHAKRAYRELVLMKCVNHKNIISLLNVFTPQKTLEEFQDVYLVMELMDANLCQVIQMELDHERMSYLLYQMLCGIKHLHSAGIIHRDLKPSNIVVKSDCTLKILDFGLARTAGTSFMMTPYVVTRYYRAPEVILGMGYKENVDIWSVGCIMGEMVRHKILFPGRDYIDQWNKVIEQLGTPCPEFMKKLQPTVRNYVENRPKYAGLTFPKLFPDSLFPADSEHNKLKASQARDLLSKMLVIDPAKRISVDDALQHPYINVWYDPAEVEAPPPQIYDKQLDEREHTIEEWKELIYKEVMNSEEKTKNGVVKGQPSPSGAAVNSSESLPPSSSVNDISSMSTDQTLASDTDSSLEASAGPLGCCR
Sequence of Macrophage colony-stimulating factor 1 receptor (Homo sapiens) (P07333 whole entry): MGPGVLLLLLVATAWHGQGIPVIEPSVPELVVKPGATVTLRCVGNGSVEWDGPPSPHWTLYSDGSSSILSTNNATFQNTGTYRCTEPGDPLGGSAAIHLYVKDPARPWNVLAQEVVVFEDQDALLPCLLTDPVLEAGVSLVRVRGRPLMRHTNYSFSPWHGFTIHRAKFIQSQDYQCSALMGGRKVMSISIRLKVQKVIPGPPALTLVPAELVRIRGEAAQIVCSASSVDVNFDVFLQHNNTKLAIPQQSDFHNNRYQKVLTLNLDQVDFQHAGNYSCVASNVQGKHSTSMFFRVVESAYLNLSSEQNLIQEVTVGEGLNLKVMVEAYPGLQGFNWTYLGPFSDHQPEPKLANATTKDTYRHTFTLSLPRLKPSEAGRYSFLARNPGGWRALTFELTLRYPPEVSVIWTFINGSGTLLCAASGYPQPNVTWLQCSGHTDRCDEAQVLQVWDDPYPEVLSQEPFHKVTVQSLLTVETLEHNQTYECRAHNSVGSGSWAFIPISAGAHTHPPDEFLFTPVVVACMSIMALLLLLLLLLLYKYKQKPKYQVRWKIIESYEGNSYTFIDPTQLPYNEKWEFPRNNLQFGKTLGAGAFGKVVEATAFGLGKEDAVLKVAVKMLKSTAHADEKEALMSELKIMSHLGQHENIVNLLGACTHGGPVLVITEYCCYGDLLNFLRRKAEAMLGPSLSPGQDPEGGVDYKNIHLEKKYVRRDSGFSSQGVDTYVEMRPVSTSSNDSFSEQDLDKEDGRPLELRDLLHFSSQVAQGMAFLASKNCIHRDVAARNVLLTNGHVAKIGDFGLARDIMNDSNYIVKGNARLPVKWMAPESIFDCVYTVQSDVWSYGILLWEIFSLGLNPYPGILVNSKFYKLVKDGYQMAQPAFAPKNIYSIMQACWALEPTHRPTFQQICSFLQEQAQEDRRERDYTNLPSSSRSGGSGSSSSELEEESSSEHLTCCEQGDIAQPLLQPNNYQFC
Sequence of RAF proto-oncogene serine/threonine-protein kinase (Homo sapiens) (P04049 whole entry, the tested form may be a part): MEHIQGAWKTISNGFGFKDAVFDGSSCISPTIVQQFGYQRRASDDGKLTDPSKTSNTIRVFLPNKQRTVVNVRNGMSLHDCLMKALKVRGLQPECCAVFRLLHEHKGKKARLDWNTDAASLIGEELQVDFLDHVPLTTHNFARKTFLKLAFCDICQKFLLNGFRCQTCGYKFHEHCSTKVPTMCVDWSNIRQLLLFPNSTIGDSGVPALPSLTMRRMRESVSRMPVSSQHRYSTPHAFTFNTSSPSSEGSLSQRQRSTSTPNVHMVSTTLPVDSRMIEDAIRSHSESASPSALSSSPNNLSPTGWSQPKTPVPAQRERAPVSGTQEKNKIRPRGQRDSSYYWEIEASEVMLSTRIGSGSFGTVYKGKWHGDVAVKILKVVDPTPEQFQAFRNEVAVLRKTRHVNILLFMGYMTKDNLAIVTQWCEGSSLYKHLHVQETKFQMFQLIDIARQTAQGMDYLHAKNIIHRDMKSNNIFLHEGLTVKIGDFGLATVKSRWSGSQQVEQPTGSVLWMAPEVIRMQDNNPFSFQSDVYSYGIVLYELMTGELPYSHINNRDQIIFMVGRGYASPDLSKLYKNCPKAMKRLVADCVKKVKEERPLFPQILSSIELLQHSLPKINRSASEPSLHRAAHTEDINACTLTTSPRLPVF

As to `CO[C@@H]1[C@H](N(C)C(=O)CCC(=O)NCCC(=O)NCCC(=O)NCCC(N)=O)C[C@H]2O[C@]1(C)n1c3ccccc3c3c4c(c5c6ccccc6n2c5c31)C(=O)NC4`, the Activity in assay [1] is 22%; in [2] it was 15%; in [3] it was 85%; in assay [4] it was 35%; in [6], 55%; in assay [7], 7%. Further, the Selectivity ratio in [5] worked out at 31.

Regarding `CO[C@@H]1[C@H](N(C)C(=O)CCC(=O)NCCC(=O)NCCC(=O)NCCC(=O)NCCC(=O)NCCC(=O)NCCC(=O)NCCC(=O)N[C@H]2CSSC[C@@H](C(=O)NCC(N)=O)NC(=O)CNC(=O)[C@H](Cc3ccccc3)NC(=O)[C@H](C(C)C)NC(=O)[C@H](CCCNC(=N)N)NC(=O)[C@H](Cc3ccccc3)NC(=O)[C@H](C(C)C)NC2=O)C[C@H]2O[C@]1(C)n1c3ccccc3c3c4c(c5c6ccccc6n2c5c31)C(=O)NC4` ({Staurosporine-Suc-βAla-βAla-βAla-βAla-βAla-βAla-βAla}-CVFRVFGCG-NH2; disulfide 1-8), the Activity in assay [8] was found to be 4.6%; in assay [9], 100%; in [10], 95%.

For `CO[C@@H]1[C@H](N(C)C(=O)CCC(=O)NCCC(=O)NCCC(=O)NCCC(=O)NCCC(=O)NCCC(=O)NCCC(=O)NCCC(=O)N[C@H]2CNC(=O)C[C@@H](C(N)=O)NC(=O)CNC(=O)[C@H](Cc3ccccc3)NC(=O)[C@H](C(C)C)NC(=O)[C@H](CCCNC(=N)N)NC(=O)[C@H](Cc3ccccc3)NC(=O)[C@H](C(C)C)NC2=O)C[C@H]2O[C@]1(C)n1c3ccccc3c3c4c(c5c6ccccc6n2c5c31)C(=O)NC4` ({Staurosporine-Suc-βAla-βAla-βAla-βAla-βAla-βAla-βAla}-[Dap]VFRVFGD-NH2; lactam 1-8), the Activity was 63% in assay [11]; 100% in [12]; 100% in [13]; 100% in [14]; 42% in [15].
